# In ChEMBL document CHEMBL3112552, “Structure activity relationship studies of 3-arylsulfonyl-pyrido[1,2-a]pyrimidin-4-imines as potent 5-HT₆ antagonists” (Bioorg Med Chem, 2014):
# Activity calls are given as the source filed them. No cut-off for these calls is given here.
# Tests used:
# [1] = biological target: T1, 5-hydroxytryptamine receptor 6 (Homo sapiens, UniProt P50406); experiment: Antagonist activity at human cloned 5-HT6 receptor expressed in HeLa cells assessed as inhibition of 5-HT-stimulated conversion of [alpha-33P]ATP to [33P]cAMP; format: functional, cell-based
# [2] = biological target: T1, 5-hydroxytryptamine receptor 6; experiment: Displacement of [3H]LSD from human cloned 5-HT6 receptor expressed in HeLa cells; format: cell-based
# [3] = Half life in human liver microsomes at 0.5 uM in presence of NADPH; format: ADME
# Method in brief: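 Test compound incubated with human liver microsomes (1 mg/ml) plus NADPH (1 mM) for 0–45 min. Reactions were stopped and parent remaining in supernatant was quantified by LC–MS/MS. T1/2 was taken from the plot of % remaining versus time. Omeprazole was run as a reference control.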
# [4] = Permeability of the compound; format: ADME; details: not told; read-out: permeability
# [5] = Ratio of drug level in brain to plasma in rat at 10 mg/kg, ip; format: ADME, organism-based; parameters: dose 10 mg/kg, route intraperitoneal; details: read-out: BPR
# Method in brief: (§1)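 Rats received a single intraperitoneal dose of 10 mg/kg. Brain and plasma drug levels were measured 30 minutes post-dose, and the brain/plasma ratio was derived from them.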
# [6] = Oral bioavailability in rat; format: ADME, organism-based; details: in vivo
# Brain = experiment: Drug uptake in rat brain at 10 mg/kg, ip; format: ADME, organism-based; parameters: dose 10 mg/kg, route intraperitoneal; details: in vivo, read-out: Drug uptake; method in brief: as §1
# T1 sequence (P50406 whole entry): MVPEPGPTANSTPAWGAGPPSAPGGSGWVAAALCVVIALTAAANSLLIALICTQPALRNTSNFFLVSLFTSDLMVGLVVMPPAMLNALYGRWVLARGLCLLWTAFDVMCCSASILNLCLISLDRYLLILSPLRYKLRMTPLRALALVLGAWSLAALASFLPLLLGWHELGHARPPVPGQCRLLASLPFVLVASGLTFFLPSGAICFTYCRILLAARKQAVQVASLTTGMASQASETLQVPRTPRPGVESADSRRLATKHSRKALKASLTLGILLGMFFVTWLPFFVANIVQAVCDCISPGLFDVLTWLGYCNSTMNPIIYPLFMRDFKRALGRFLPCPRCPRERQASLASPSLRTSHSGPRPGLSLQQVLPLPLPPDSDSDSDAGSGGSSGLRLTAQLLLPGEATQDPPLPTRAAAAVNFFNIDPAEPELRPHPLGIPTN
SMILES,antagonist activity (active/inactive call) [1],IC50 [2],half-life at 0.5 µM [3],Papp [4],Kp [5],bioavailability [6],concentration (Brain)
N=c1c(S(=O)(=O)c2ccccc2)c(NCCO)nc2ccccn12,Active,42 nM,–,–,–,–,–
CSc1nc2ccccn2c(=N)c1S(=O)(=O)c1ccc(OC(F)(F)F)cc1,Active,420 nM,2.8 min,–,–,–,–
CSc1nc2ccccn2c(=N)c1S(=O)(=O)c1ccccc1,Active,–,5.2 min,17 ×10⁻⁶ cm/s,1.2,< 1%,1900 nM
CSc1nc2ccccn2c(=N)c1S(=O)(=O)c1ccc(F)cc1,Active,22 nM,3.1 min,–,–,–,–
CSc1nc2ccccn2c(=O)c1S(=O)(=O)c1ccccc1,Active,52 nM,40 min,–,–,–,–
CSc1nc2ccccn2/c(=N\C(C)=O)c1S(=O)(=O)c1ccccc1,Active,83 nM,43 min,–,–,–,–
CCCc1ccn2c(=N)c(S(=O)(=O)c3ccccc3)c(SC)nc2c1,Active,700 nM,–,–,–,–,–
CSc1nc2cc(C)ccn2c(=N)c1S(=O)(=O)c1ccccc1,Active,41 nM,–,–,–,–,–
CSc1nc2c(Br)cc(C)cn2c(=N)c1S(=O)(=O)c1ccccc1,Active,126 nM,–,–,–,–,–
CSc1nc2c(C)cc(Br)cn2c(=N)c1S(=O)(=O)c1ccccc1,Active,12 nM,–,–,–,–,–
CSc1nc2ccccn2c(=N)c1S(=O)(=O)c1cc(C)c(Cl)cc1C,Active,50 nM,4.1 min,–,–,–,–
CSc1nc2ccc(C)cn2c(=N)c1S(=O)(=O)c1ccccc1,Active,1.3 nM,–,–,–,–,–
CSc1nc2c(C)cccn2c(=N)c1S(=O)(=O)c1ccccc1,Active,3.4 nM,–,–,–,–,–
CSc1nc2ccc(Br)cn2c(=N)c1S(=O)(=O)c1ccccc1,Active,56 nM,7.5 min,–,–,–,–
CSc1nc2ccccn2c(=N)c1S(=O)(=O)c1ccc2ccccc2c1,Active,59 nM,–,–,–,–,–
COc1ccc2[nH]c([S+]([O-])Cc3ncc(C)c(OC)c3C)nc2c1 (stereo unspecified) [OMEPRAZOLE],–,–,26 min,–,–,–,–
CCOc1nc2ccccn2c(=N)c1S(=O)(=O)c1ccccc1,Active,12 nM,–,–,–,–,–
COc1nc2ccccn2c(=N)c1S(=O)(=O)c1ccccc1,Active,21 nM,13.7 min,–,–,–,–

SMILES,antagonist activity (active/inactive call) [1],IC50 [2],half-life at 0.5 µM [3],Papp [4],Kp [5],bioavailability [6],concentration (Brain)
CNc1nc2ccccn2c(=N)c1S(=O)(=O)c1ccccc1,Active,2.4 nM,7.2 min,–,–,–,–
CSc1nc2ccccn2c(=N)c1S(=O)(=O)c1ccccc1Cl,Active,11 nM,–,–,–,–,–
CSc1nc2ccccn2c(=N)c1S(=O)(=O)c1ccc(C(C)(C)C)cc1,Active,65 nM,3.9 min,–,–,–,–
CSc1nc2c3ccccc3ccn2c(=N)c1S(=O)(=O)c1ccccc1,Active,55 nM,7.9 min,–,–,–,–
CSc1nc2c(Cc3ccccc3)cccn2c(=N)c1S(=O)(=O)c1ccccc1,Active,330 nM,5.5 min,–,–,–,–
CCc1ccn2c(=N)c(S(=O)(=O)c3ccccc3)c(SC)nc2c1,Active,80 nM,–,–,–,–,–
C[S+]([O-])c1nc2ccccn2c(=N)c1S(=O)(=O)c1ccccc1 (stereo unspecified),Active,250 nM,–,–,–,–,–
CSc1nc2c3ncccc3ccn2c(=N)c1S(=O)(=O)c1ccccc1,Active,57 nM,–,–,–,–,–
CSc1nc2ccccn2c(=N)c1S(=O)(=O)c1ccc(Cl)c(Cl)c1,Active,18 nM,3.1 min,–,–,–,–
CSc1nc2ccc(Cl)cn2c(=N)c1S(=O)(=O)c1ccccc1,Active,28 nM,–,–,–,–,–
Cc1ccc(Nc2nc3ccc(C)cn3c(=N)c2S(=O)(=O)c2ccccc2)nc1,Active,60 nM,–,–,–,–,–
CSc1nc2c(C)cc(Cc3ccccc3)cn2c(=N)c1S(=O)(=O)c1ccccc1,Active,60 nM,–,–,–,–,–
CSc1nc2ccc(C(N)=O)cn2c(=N)c1S(=O)(=O)c1ccccc1,Active,8.8 nM,–,–,–,–,–
CCNc1nc2ccccn2c(=N)c1S(=O)(=O)c1ccccc1,Active,2 nM,–,–,–,–,–
CSc1nc2ccc(F)cn2c(=N)c1S(=O)(=O)c1ccccc1,Active,28 nM,–,–,–,–,–
COC(=O)c1ccc2nc(SC)c(S(=O)(=O)c3ccccc3)c(=N)n2c1,Active,470 nM,–,–,–,–,–
C/N=c1/c(S(=O)(=O)c2ccccc2)c(SC)nc2ccccn12,Active,120 nM,2.8 min,–,–,–,–
